Measured values as given in ChEMBL document CHEMBL1148591, “Isothiazolopyridones: synthesis, structure, and biological activity of a new class of antibacterial agents” (J Med Chem, 2006).
Converted amounts (≈) assume the structure as drawn. The source made the active and inactive calls. The calls are words filed in the database; no cut-off is given here.

Legend:
[1] = molecular target: DNA topoisomerase II (Homo sapiens) (UniProt P11388+Q02880); assay: Activity against human topoisomerase 2; assay type: protein assay
Procedure, shortened: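 Human topoisomerase II DNA cleavage assay. The read-out is EC₂, the drug concentration that enhances enzyme-mediated cleavage of double-stranded DNA 2-fold.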

[2] = tested on: Escherichia coli; assay: Antibacterial activity against Escherichia coli ATCC 25922; assay type: functional
[3] = tested on: Staphylococcus aureus; assay: Antibacterial activity against Staphylococcus aureus ATCC 29213; assay type: functional
[4] = molecular target: DNA gyrase (Staphylococcus aureus) (UniProt P0A0K8+P20831); assay: Inhibition of DNA gyrase supercoiling in Staphylococcus aureus ATCC 29213; assay type: protein-complex assay
DNA gyrase (Staphylococcus aureus), sequence (P0A0K8 2-644 limits assumed): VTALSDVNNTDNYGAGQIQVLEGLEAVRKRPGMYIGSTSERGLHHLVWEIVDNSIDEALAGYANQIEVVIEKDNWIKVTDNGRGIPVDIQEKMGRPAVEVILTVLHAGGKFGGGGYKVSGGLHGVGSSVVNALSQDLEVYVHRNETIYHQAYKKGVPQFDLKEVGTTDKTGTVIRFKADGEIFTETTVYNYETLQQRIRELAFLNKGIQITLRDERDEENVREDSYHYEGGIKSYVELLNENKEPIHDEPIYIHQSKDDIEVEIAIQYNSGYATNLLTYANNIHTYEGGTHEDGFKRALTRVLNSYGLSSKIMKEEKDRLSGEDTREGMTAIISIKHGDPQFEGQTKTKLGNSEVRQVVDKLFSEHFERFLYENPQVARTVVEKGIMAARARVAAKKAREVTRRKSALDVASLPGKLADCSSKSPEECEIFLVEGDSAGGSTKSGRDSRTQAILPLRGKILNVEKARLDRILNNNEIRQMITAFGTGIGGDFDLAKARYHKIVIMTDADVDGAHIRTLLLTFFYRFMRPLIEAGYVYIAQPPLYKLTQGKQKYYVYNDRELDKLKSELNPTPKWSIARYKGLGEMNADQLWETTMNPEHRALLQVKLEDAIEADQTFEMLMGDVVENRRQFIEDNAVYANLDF
DNA gyrase (Staphylococcus aureus), sequence (P20831 whole entry partner): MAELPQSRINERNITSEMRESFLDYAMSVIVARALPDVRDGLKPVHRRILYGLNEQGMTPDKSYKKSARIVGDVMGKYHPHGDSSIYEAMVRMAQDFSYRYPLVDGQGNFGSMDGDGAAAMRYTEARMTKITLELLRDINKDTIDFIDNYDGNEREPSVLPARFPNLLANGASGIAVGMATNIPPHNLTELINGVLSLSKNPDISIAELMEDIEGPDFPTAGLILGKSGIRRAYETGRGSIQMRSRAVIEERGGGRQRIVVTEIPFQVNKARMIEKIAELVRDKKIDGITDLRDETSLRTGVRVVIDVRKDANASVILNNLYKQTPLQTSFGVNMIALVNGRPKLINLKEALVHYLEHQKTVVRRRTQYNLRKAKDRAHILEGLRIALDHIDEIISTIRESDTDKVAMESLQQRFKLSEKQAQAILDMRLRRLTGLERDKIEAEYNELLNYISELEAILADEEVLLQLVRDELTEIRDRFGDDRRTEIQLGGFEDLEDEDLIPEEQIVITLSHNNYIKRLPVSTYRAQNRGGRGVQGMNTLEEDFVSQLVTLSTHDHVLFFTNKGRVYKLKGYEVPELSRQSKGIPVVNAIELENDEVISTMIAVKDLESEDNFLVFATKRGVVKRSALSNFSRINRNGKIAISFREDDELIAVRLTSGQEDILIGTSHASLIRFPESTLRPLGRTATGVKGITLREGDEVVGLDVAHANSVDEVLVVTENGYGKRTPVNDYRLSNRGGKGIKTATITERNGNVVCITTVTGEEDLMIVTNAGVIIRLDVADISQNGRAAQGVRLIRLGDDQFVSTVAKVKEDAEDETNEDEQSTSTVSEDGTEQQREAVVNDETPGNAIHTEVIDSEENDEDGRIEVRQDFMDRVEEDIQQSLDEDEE

[5] = molecular target: DNA topoisomerase 4 subunit A (Staphylococcus aureus, UniProt P0C1U9); assay: Inhibition of topoisomerase 4 decatenation in Staphylococcus aureus ATCC 29213
DNA topoisomerase 4 subunit A, sequence (P0C1U9 whole entry): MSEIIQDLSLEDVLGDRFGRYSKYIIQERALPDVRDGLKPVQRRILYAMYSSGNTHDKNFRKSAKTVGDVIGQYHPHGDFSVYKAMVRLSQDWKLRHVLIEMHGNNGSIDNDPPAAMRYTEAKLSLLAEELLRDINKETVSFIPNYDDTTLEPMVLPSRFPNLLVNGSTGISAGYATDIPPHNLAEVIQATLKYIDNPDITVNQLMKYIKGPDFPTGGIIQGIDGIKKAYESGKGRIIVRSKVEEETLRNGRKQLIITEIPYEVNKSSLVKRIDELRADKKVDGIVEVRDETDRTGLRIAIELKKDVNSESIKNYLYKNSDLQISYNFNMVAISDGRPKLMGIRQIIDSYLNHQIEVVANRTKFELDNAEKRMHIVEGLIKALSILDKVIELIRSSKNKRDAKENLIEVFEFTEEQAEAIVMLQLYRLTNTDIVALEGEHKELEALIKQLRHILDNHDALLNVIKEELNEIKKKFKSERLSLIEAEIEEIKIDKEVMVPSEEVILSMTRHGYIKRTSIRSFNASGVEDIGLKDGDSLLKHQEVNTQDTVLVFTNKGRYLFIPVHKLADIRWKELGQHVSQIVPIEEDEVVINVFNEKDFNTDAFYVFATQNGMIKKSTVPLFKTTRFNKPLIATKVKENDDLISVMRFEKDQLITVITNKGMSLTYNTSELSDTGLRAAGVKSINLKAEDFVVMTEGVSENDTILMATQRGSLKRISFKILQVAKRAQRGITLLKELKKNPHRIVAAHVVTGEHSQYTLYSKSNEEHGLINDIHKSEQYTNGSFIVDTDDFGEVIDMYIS

[6] = molecular target: DNA gyrase (Escherichia coli, UniProt P0AES4+P0AES6); assay: Inhibition of DNA gyrase supercoiling in Escherichia coli ATCC 25922; assay type: protein-complex assay

Structure (SMILES)	Activity [1]	MIC [2] [µg/mL]	MIC [3] [µg/mL]	Activity [4]	IC50 [5] [µM]	IC50 [6] [µM]
CCc1c2s[nH]c(=O)c2c(=O)n2ccc(N3CCC(N(C)C)C3)cc12 (racemic)	inactive	4 (≈ 11.2 µM)	8 (≈ 22.3 µM)	inactive	79	24
CCc1c2s[nH]c(=O)c2c(=O)n2ccc(N3CCNCC3)cc12	inactive	4 (≈ 12.1 µM)	16 (≈ 48.4 µM)	inactive	37	14
CCn1cc(C(=O)O)c(=O)c2cc(F)c(N3CCNCC3)cc21 [NORFLOXACIN]	–	0.06 (≈ 0.188 µM)	0.5 (≈ 1.57 µM)	–	–	–
O=C(O)c1cn(C2CC2)c2cc(N3CCNCC3)c(F)cc2c1=O [CIPROFLOXACIN]	–	–	0.25 (≈ 0.754 µM)	–	–	–
CCc1c2s[nH]c(=O)c2c(=O)n2ccc(-c3ccncc3)cc12	inactive	0.25 (≈ 0.773 µM)	0.125 (≈ 0.387 µM)	inactive	8.1	0.4
CCc1c2s[nH]c(=O)c2c(=O)n2ccc(-c3cc(C)nc(C)c3)cc12	inactive	1 (≈ 2.85 µM)	0.125 (≈ 0.356 µM)	inactive	6.3	0.2
